# Compound activity: PubChem BioAssay, Johns Hopkins Ion Channel Center
# KCNK3 block = human KCNK3 channel inhibition, primary screen; CHO-KCNK3 thallium flux, FluxOR fluorescence; hits give low values; B-score at 10 µM; actives 0.84% (n = 340,000); AID 602410;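 active means B-score under library mean minus 4 SD, starting fluorescence ratio at most library mean plus 5 SD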;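 further: more negative B-score means stronger inhibition of thallium flux through KCNK3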
# hERG rescue = shields human hERG channel from block by proarrhythmic agents; CHO-hERG, FluxOR thallium flux, dofetilide IC70 present; actives 0.51% (n = 310,000); activation (rescue from dofetilide block), less the hit threshold, % at 10 µM;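 active means activation above the mean of controls blocked by dofetilide plus 5 SD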;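 further: thallium influx through hERG after potassium depolarization seen as dye fluorescence rise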
# KCNQ1 pot = potentiators or activators of human KCNQ1 potassium channel; P51787; CHO-K1 KCNQ1, thallium flux FluxOR fluorescence; hits give high values; B-score at 10 µM; actives 0.35% (n = 310,000); AID 2648;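 active means fluorescence ratio B-score, a plate-corrected score, at least three library SD, with initial intensity B-score within 5 SD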
#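 System: Stable KCNQ1 CHO-K1 line | Incubation: 90 min dye loading and 20 min compound exposure, both at room temperature | Measure: Ratio B score | Medium: Assay buffer for compound exposure, DMSO matched across wells | Compound dosing: Single-concentration screen | Probe or stimulus: K+/Tl+ depolarizing stimulus | Measured by: Kinetic FluxOR fluorescence, 10 s baseline plus 110 s post-stimulus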
# KCNQ1 block = human KCNQ1 channel inhibition | P51787 | CHO-K1 KCNQ1, FluxOR thallium flux fluorescence; hits give high values | B-score at 10 µM | actives 1.3% (n = 310,000);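 active means compounds whose thallium flux B-score, printed positive for inhibition, exceeds three library SD while starting fluorescence stays within three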;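 further: channel opened by potassium depolarization with thallium stimulus after 20 min compound exposure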
# KCNK9 block = human KCNK9 channel inhibition. Q9NPC2. HEK293 KCNK9, FluxOR thallium flux fluorescence; hits give low values. B-score at 10 µM. actives 1.2% (n = 310,000);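 active means ratio B-score over 3 SD below the library mean, with starting fluorescence within 5 SD of its mean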;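 further: negative B-score means less thallium flux so channel inhibition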
# Kir21 inh = blocks the mouse Kir2.1 inward-rectifier potassium channel; P35561; HEK293-Kir2.1, FluxOR thallium flux fluorescence; hits give low values; B-score at 10 µM; actives 0.85% (n = 310,000); AID 1672;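 active means fluorescence ratio B-score at or below minus 3 SD of library scores, with starting-brightness B-score within 2 SD, cut at about -4.2 in these data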;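 further: channel flux triggered by added potassium and thallium sulfate stimulus; B-score of peak minus minimum fluorescence over baseline after thallium stimulus; more negative B-score means stronger Kir2.1 block with less thallium influx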
# Active calls of the source: *; i = inactive; · = not tested or not shown. In the library only some 3.8% were active in any assay of this set; here they are far more common.
SMILES,KCNK3 block,hERG rescue,KCNQ1 pot,KCNQ1 block,KCNK9 block,Kir21 inh
Cc1ccc(N(C)C(=O)c2ccc(CNc3c(N4CCC(C)CC4)c(=O)c3=O)cc2)cc1,i,-4.9,i,i,i,0.2
CC(=O)Nc1ccc(OC(=O)c2ccc(Br)c([N+](=O)[O-])c2)cc1,i,-25.1,i,7*,i,0.93
O=C(CSCC(=O)N1CCN(c2ccccc2)CC1)Nc1nc(-c2ccc(Cl)s2)cs1,i,-8.2,i,i,i,0.64
COc1cccc(C(=O)NNC(=O)C(=O)Nc2ccc(C)cc2)c1,i,27.1*,37*,i,i,2.04
CCCCCCn1c2c(c(=N)c3c1CCC3)CCC2,i,-26.3,i,6*,i,-0.68
CCOc1ccc(NC(=O)CSc2nccn(-c3ccc4c(c3)OCCO4)c2=O)cc1,i,-9.7,i,i,i,0.96
COc1ccc(-c2nc3ccccc3c(=O)n2CCCN2CCOCC2)cc1,i,-7.6,i,i,i,0.91
CC(C)(CN1CCN(Cc2ccccc2)CC1)NS(=O)(=O)c1ccccc1,i,-9.0,i,i,i,-2.05
CCCN(CCC)C(=S)NC(=O)c1ccc(Cl)cc1Cl,i,24.7*,55*,i,i,1.27
CCC1(C)CC(CCNS(=O)(=O)c2ccc(C)cc2)(c2ccc(C)cc2)CCO1 (centres undefined),i,-9.3,i,i,i,-1.4
COc1ccc(Cn2c(=O)oc3ccc(C)cc32)cc1OC,i,-22.4,i,i,i,-4.23*
COc1cc(NC(=O)OCc2ccccc2)c2ncccc2c1,-10.8*,·,·,·,·,·
Cc1ccc(Cc2c[nH]c(=S)s2)cc1,i,26.6*,38*,i,i,1.04
CC(C)N(Cc1ccccc1)C(=O)CN1c2cccc3cccc(c23)S1(=O)=O,-9.99*,·,·,·,·,·
CCOC(=O)c1cnn(-c2ccc([N+](=O)[O-])cc2)c1N,i,-6.3,i,i,i,-0.57
O=C1CC(c2cccs2)Sc2nc3ccccc3n21 (centres undefined),i,-4.0,i,i,i,-0.18
CCc1ccc(NC(=O)CSc2nnnn2-c2cccnc2)cc1,i,-4.8,i,i,i,-1.16
CCOC(=O)Cc1csc(SCC(=O)Nc2cc(Cl)ccc2Oc2ccccc2)n1,i,-11.2,i,11*,i,-3.31
CC(C)Nc1ccc(Nc2ccnc3cc4ccccc4cc23)cc1,i,-32.9,i,9*,i,-6.4*
Cc1cc(C)c(S(C)(=O)=O)c(Oc2cccc(C(F)(F)F)c2)n1,i,-14.0,i,i,i,0.03
COc1ccc(C2(C)NC(=O)N(CC(=O)NCC(=O)Nc3ccc(F)c(F)c3F)C2=O)cc1OC (centres undefined),i,·,·,·,·,·
O=C(O)CCCCCNC(=O)c1ccccc1Br,i,5.4*,i,i,i,1.25
COc1ccc(S(=O)(=O)N2CCNCC2)cc1,i,6.5*,i,i,i,0.54
NC(=O)c1ccccc1NC(=O)/C=C/C(=O)O,i,15.3*,i,i,i,-0.02
Cc1ccc(NC2=C(NC(=O)c3ccccc3)C(=O)c3ccccc3C2=O)cc1Cl,i,4.3,i,i,i,-0.27
SMILES,KCNK3 block,hERG rescue,KCNQ1 pot,KCNQ1 block,KCNK9 block,Kir21 inh
N=C1S/C(=C\c2ccco2)C(=O)N1c1nccs1,i,-3.7,9*,i,i,-0.4
O=C(O)C1C=Cc2ccccc2N1C(=O)c1ccccc1 (centres undefined) (tested in a mixture with another compound),i,·,·,·,·,·
O=C(CC1=NCCNC(c2ccccc2)C1)c1ccccc1O (centres undefined),i,-11.4,i,i,i,-5.98*
Cc1[nH]n(-c2ccccc2)c(=O)c1/C=N/NC(=O)c1ccc(O)cc1O,i,-12.1,i,i,i,-0.77
CN=C(C)c1c(O)c2ccccc2oc1=O,i,4.9*,i,i,i,-0.09
F[B-](F)(F)c1cc2ccccc2s1,i,·,·,·,·,·
COc1ccc(S(=O)(=O)Nc2c(C)ccc3nsnc23)cc1OC,i,-3.3,i,i,i,-5.12*
Cc1onc(-c2ccccc2Cl)c1C(=O)NC(=S)Nc1ccccc1F,i,0.6,i,i,i,-0.91
Cc1ccc(/C(O)=C/C(=O)C(=O)NNC(=O)C(O)(c2ccccc2)c2ccccc2)cc1,i,0.6,13*,i,i,0.07
Cc1cc(C)c(S(=O)(=O)c2cccc(Cl)c2)c(Cl)n1,i,-9.3,i,i,i,-0.36
Cc1cccc(NC2=CC(=O)CC(C)(C)C2)c1C,i,-3.2,i,i,i,-2.39
CN(C)C(=O)c1c2c(nc3ccccc13)CCCC2,i,8.1*,i,i,i,-0.81
CC(=O)Cc1nsc(NC(=O)c2cccs2)n1,i,11.6*,i,i,i,-0.05
Oc1ccccc1N=Nc1nc(-c2ccccc2)c(-c2ccccc2)[nH]1,i,-18.6,i,10*,i,-0.06
CCC(=O)Nc1cccc(-c2nnc(-c3ccccc3)o2)c1,i,-17.6,i,i,i,0.2
O=C(N/N=C/c1ccco1)c1cccc(N2Cc3ccccc3C2)c1,i,-9.8,i,i,i,1.45
COc1ccc(CCNc2cc(C)nc3c(-c4ccccc4)cnn23)cc1OC,i,-1.2,i,i,i,-0.03
COc1ccc(Nc2nc(C)cc(C)c2C(N)=O)c(OC)c1,i,-10.6,i,i,i,-0.77
Oc1[nH]c2c(Cl)cc(Cl)cc2c1N=NC(=S)NCC1CCCO1 (centres undefined),i,12.2*,52*,i,i,0.84
O=C1CC(c2ccccc2)Sc2nc3ccccc3n21 (centres undefined),i,42.5*,i,i,i,-2.16
O=C1c2ccccc2C(Nc2ccc(S(=O)(=O)N3CCOCC3)cc2)N1Cc1ccco1 (centres undefined),i,-12.2,i,i,i,-1.01
CCCN(CC(=O)Nc1cc(Cl)ccc1Cl)C(=O)/C=C/c1cc(OC)ccc1OC,-8.72*,·,·,·,·,·
O=C(c1ccco1)N1CCN(C(=O)c2ccccc2OCc2ccc(Cl)cc2)CC1,i,-14.6,i,i,i,0.02
CCN(CC)S(=O)(=O)c1cccc(-c2nnc(SCC(=O)c3cc(C)n(C)c3C)o2)c1,i,0.9,i,i,i,-0.7
CCOc1ccc(C(C)NC(=S)NCc2ccc(F)cc2)cc1 (centres undefined),i,-7.0,i,i,i,1.61
